Laboratory results published in ChEMBL document CHEMBL1139470, “Benzophenone-based farnesyltransferase inhibitors with high activity against Trypanosoma cruzi” (J Med Chem, 2005).

Target: not listed separately
Test: Inhibition of Saccharomyces cerevisiae FTase
Conditions: not given

Q: For `CCc1ccc(-c2ccc(/C=C/C(=O)Nc3ccc(NC(=O)Cc4ccc(C)cc4)c(C(=O)c4ccccc4)c3)o2)cc1`, which IC50 is on record?
A: Its IC50 is 0.09 µM.

Q: For `O=C(/C=C/c1ccc(-c2ccc([N+](=O)[O-])cc2)o1)Nc1ccc(NC(=O)C(c2ccccc2)N2CCN(c3ccccc3)CC2)c(C(=O)c2ccccc2)c1` (stereo not drawn), which IC50 is on record?
A: The IC50 was 0.3 µM.

Q: With `Cc1ccc(CC(=O)Nc2ccc(NC(=O)/C=C/c3ccc(-c4ccc(S(C)(=O)=O)cc4)o3)cc2C(=O)c2ccccc2)cc1` as the compound, how does the IC50 read?
A: The IC50 was 0.03 µM.

Q: Which IC50 does the source give for `NC(C(=O)Nc1ccc(NC(=O)/C=C/c2ccc(-c3ccc([N+](=O)[O-])cc3)o2)cc1C(=O)c1ccccc1)c1ccc(C(F)(F)F)cc1` (stereo not drawn) here?
A: The IC50 was 0.017 µM.

Q: For `CC(C)C[C@H](N)C(=O)Nc1ccc(NC(=O)/C=C/c2ccc(-c3ccc([N+](=O)[O-])cc3)o2)cc1C(=O)c1ccccc1`, which IC50 is on record?
A: The IC50 was 0.36 µM.

Q: For `NC(Cc1ccc(C(F)(F)F)cc1)C(=O)Nc1ccc(NC(=O)/C=C/c2ccc(-c3ccc([N+](=O)[O-])cc3)o2)cc1C(=O)c1ccccc1` (stereo not drawn), which IC50 is on record?
A: Its IC50 is 0.095 µM.

Q: With `N[C@@H](Cc1ccccc1)C(=O)Nc1ccc(NC(=O)/C=C/c2ccc(-c3ccc([N+](=O)[O-])cc3)o2)cc1C(=O)c1ccccc1` as the compound, how does the IC50 read?
A: The IC50 was 0.003 µM.

Q: With `O=C(/C=C/c1ccc(-c2ccc([N+](=O)[O-])cc2)o1)Nc1ccc(NC(=O)C(c2ccccc2)N2CCN(C3CCCCC3)CC2)c(C(=O)c2ccccc2)c1` (stereo not drawn) as the compound, how does the IC50 read?
A: The IC50 was 0.34 µM.

Q: Which IC50 does the source give for `N[C@H](Cc1ccc(Cl)cc1)C(=O)Nc1ccc(NC(=O)/C=C/c2ccc(-c3ccc([N+](=O)[O-])cc3)o2)cc1C(=O)c1ccccc1` here?
A: The IC50 was 0.07 µM.

Q: Which IC50 does the source give for `CSCC[C@@H](N)C(=O)Nc1ccc(NC(=O)/C=C/c2ccc(-c3ccc([N+](=O)[O-])cc3)o2)cc1C(=O)c1ccccc1` here?
A: The IC50 was 0.5 µM.

Q: With `CC(C)(C)OC(=O)NC(Cc1ccc(C(F)(F)F)cc1)C(=O)Nc1ccc(NC(=O)/C=C/c2ccc(-c3ccc([N+](=O)[O-])cc3)o2)cc1C(=O)c1ccccc1` (stereo not drawn) as the compound, how does the IC50 read?
A: Its IC50 is 0.285 µM.

Q: With `N[C@@H](Cc1ccc(Cl)cc1)C(=O)Nc1ccc(NC(=O)/C=C/c2ccc(-c3ccc([N+](=O)[O-])cc3)o2)cc1C(=O)c1ccccc1` as the compound, how does the IC50 read?
A: Its IC50 is 0.06 µM.

Q: Which IC50 does the source give for `CSCC[C@H](N)C(=O)Nc1ccc(NC(=O)/C=C/c2ccc(-c3ccc([N+](=O)[O-])cc3)o2)cc1C(=O)c1ccccc1` here?
A: The IC50 was 1.77 µM.

Q: With `O=C(/C=C/c1ccc(-c2ccc([N+](=O)[O-])cc2)o1)Nc1ccc(NC(=O)Cc2ccc(C(F)(F)F)cc2)c(C(=O)c2ccccc2)c1` as the compound, how does the IC50 read?
A: The IC50 was 0.026 µM.

Q: With `N[C@H](C(=O)Nc1ccc(NC(=O)/C=C/c2ccc(-c3ccc([N+](=O)[O-])cc3)o2)cc1C(=O)c1ccccc1)c1ccccc1` as the compound, how does the IC50 read?
A: The IC50 was 0.046 µM.

Q: For `CN1CCN(C(C(=O)Nc2ccc(NC(=O)/C=C/c3ccc(-c4ccc([N+](=O)[O-])cc4)o3)cc2C(=O)c2ccccc2)c2ccccc2)CC1` (stereo not drawn), which IC50 is on record?
A: Its IC50 is 0.01 µM.

Test system: not listed separately
Test: Cytotoxicity against HeLa cells after 72 hrs
Type: cell-based
Conditions: human
Summary of the method: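 HeLa cells grown in RPMI 1640 with 10% heat-inactivated FBS and gentamicin, then harvested in log phase by trypsinization. About 10 000 cells/well were preincubated 48 h before compound addition (10 mM DMSO stock diluted 1:200 in medium). Cells were exposed 72 h at 37 °C, 5% CO2, fixed with glutaraldehyde and stained with methylene blue. Stain was eluted with HCl and OD read at 660 nm to give CC50.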

Q: For `CC(C)C[C@H](N)C(=O)Nc1ccc(NC(=O)/C=C/c2ccc(-c3ccc([N+](=O)[O-])cc3)o2)cc1C(=O)c1ccccc1`, which CC50 at 72 h is on record?
A: The CC50 at 72 h was over 83 µM.

Q: With `N[C@@H](Cc1ccccc1)C(=O)Nc1ccc(NC(=O)/C=C/c2ccc(-c3ccc([N+](=O)[O-])cc3)o2)cc1C(=O)c1ccccc1` as the compound, how does the CC50 at 72 h read?
A: The CC50 at 72 h was over 79 µM.

Q: Which CC50 at 72 h does the source give for `O=C(/C=C/c1ccc(-c2ccc([N+](=O)[O-])cc2)o1)Nc1ccc(NC(=O)C(c2ccccc2)N2CCN(C3CCCCC3)CC2)c(C(=O)c2ccccc2)c1` (stereo not drawn) here?
A: Its CC50 at 72 h is 42 µM.

Q: Which CC50 at 72 h does the source give for `N[C@H](Cc1ccc(Cl)cc1)C(=O)Nc1ccc(NC(=O)/C=C/c2ccc(-c3ccc([N+](=O)[O-])cc3)o2)cc1C(=O)c1ccccc1` here?
A: The CC50 at 72 h was over 74.5 µM.

Q: For `CSCC[C@@H](N)C(=O)Nc1ccc(NC(=O)/C=C/c2ccc(-c3ccc([N+](=O)[O-])cc3)o2)cc1C(=O)c1ccccc1`, which CC50 at 72 h is on record?
A: Its CC50 at 72 h is over 81 µM.

Q: With `N[C@@H](Cc1ccc(Cl)cc1)C(=O)Nc1ccc(NC(=O)/C=C/c2ccc(-c3ccc([N+](=O)[O-])cc3)o2)cc1C(=O)c1ccccc1` as the compound, how does the CC50 at 72 h read?
A: The CC50 at 72 h was over 74.5 µM.

Q: Which CC50 at 72 h does the source give for `CSCC[C@H](N)C(=O)Nc1ccc(NC(=O)/C=C/c2ccc(-c3ccc([N+](=O)[O-])cc3)o2)cc1C(=O)c1ccccc1` here?
A: The CC50 at 72 h was over 81 µM.

Q: For `O=C(/C=C/c1ccc(-c2ccc([N+](=O)[O-])cc2)o1)Nc1ccc(NC(=O)Cc2ccc(C(F)(F)F)cc2)c(C(=O)c2ccccc2)c1`, which CC50 at 72 h is on record?
A: Its CC50 at 72 h is over 57 µM.

Q: For `N[C@H](C(=O)Nc1ccc(NC(=O)/C=C/c2ccc(-c3ccc([N+](=O)[O-])cc3)o2)cc1C(=O)c1ccccc1)c1ccccc1`, which CC50 at 72 h is on record?
A: The CC50 at 72 h was over 80 µM.

Q: With `CN1CCN(C(C(=O)Nc2ccc(NC(=O)/C=C/c3ccc(-c4ccc([N+](=O)[O-])cc4)o3)cc2C(=O)c2ccccc2)c2ccccc2)CC1` (stereo not drawn) as the compound, how does the CC50 at 72 h read?
A: The CC50 at 72 h was 37 µM.

Test system: Trypanosoma cruzi
Test: Inhibition of Trypanosoma cruzi Tulahuen in BALB/c mouse blood
Type: functional
Conditions: not given
Summary of the method: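 Trypomastigote lysis assay: mouse blood (from infected BALB/c, cardiac puncture) holding 5 × 10^4 bloodstream trypomastigotes per well, compound added from 10 mM DMSO stock diluted in BHI; DMSO controls (final 1/1000). 24 h at 4 °C, then microscopic counting at 400×. Triplicates, experiments repeated 3–4 times; lysis relative to control; LC50 = minimal concentration lysing 50%.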

Q: With `CCc1ccc(-c2ccc(/C=C/C(=O)Nc3ccc(NC(=O)Cc4ccc(C)cc4)c(C(=O)c4ccccc4)c3)o2)cc1` as the compound, how does the LC50 read?
A: Its LC50 is 50 µM.

Q: For `O=C(/C=C/c1ccc(-c2ccc([N+](=O)[O-])cc2)o1)Nc1ccc(NC(=O)C(c2ccccc2)N2CCN(c3ccccc3)CC2)c(C(=O)c2ccccc2)c1` (stereo not drawn), which LC50 is on record?
A: Its LC50 is over 50 µM.

Q: Which LC50 does the source give for `Cc1ccc(CC(=O)Nc2ccc(NC(=O)/C=C/c3ccc(-c4ccc(S(C)(=O)=O)cc4)o3)cc2C(=O)c2ccccc2)cc1` here?
A: Its LC50 is 50 µM.

Q: With `NC(C(=O)Nc1ccc(NC(=O)/C=C/c2ccc(-c3ccc([N+](=O)[O-])cc3)o2)cc1C(=O)c1ccccc1)c1ccc(C(F)(F)F)cc1` (stereo not drawn) as the compound, how does the LC50 read?
A: The LC50 was 10 µM.

Q: With `CC(C)C[C@H](N)C(=O)Nc1ccc(NC(=O)/C=C/c2ccc(-c3ccc([N+](=O)[O-])cc3)o2)cc1C(=O)c1ccccc1` as the compound, how does the LC50 read?
A: The LC50 was 1 µM.

Q: With `NC(Cc1ccc(C(F)(F)F)cc1)C(=O)Nc1ccc(NC(=O)/C=C/c2ccc(-c3ccc([N+](=O)[O-])cc3)o2)cc1C(=O)c1ccccc1` (stereo not drawn) as the compound, how does the LC50 read?
A: Its LC50 is 50 µM.

Q: For `N[C@@H](Cc1ccccc1)C(=O)Nc1ccc(NC(=O)/C=C/c2ccc(-c3ccc([N+](=O)[O-])cc3)o2)cc1C(=O)c1ccccc1`, which LC50 is on record?
A: Its LC50 is over 10 µM.

Q: Which LC50 does the source give for `O=C(/C=C/c1ccc(-c2ccc([N+](=O)[O-])cc2)o1)Nc1ccc(NC(=O)C(c2ccccc2)N2CCN(C3CCCCC3)CC2)c(C(=O)c2ccccc2)c1` (stereo not drawn) here?
A: Its LC50 is 1 µM.

Q: For `N[C@H](Cc1ccc(Cl)cc1)C(=O)Nc1ccc(NC(=O)/C=C/c2ccc(-c3ccc([N+](=O)[O-])cc3)o2)cc1C(=O)c1ccccc1`, which LC50 is on record?
A: Its LC50 is over 10 µM.

Q: With `CSCC[C@@H](N)C(=O)Nc1ccc(NC(=O)/C=C/c2ccc(-c3ccc([N+](=O)[O-])cc3)o2)cc1C(=O)c1ccccc1` as the compound, how does the LC50 read?
A: Its LC50 is over 10 µM.

Q: With `O=C1CCN(C(C(=O)Nc2ccc(NC(=O)/C=C/c3ccc(-c4ccc([N+](=O)[O-])cc4)o3)cc2C(=O)c2ccccc2)c2ccccc2)CC1` (stereo not drawn) as the compound, how does the LC50 read?
A: Its LC50 is 1 µM.

Q: For `CC(C)(C)OC(=O)NC(Cc1ccc(C(F)(F)F)cc1)C(=O)Nc1ccc(NC(=O)/C=C/c2ccc(-c3ccc([N+](=O)[O-])cc3)o2)cc1C(=O)c1ccccc1` (stereo not drawn), which LC50 is on record?
A: Its LC50 is over 50 µM.

Q: For `N[C@@H](Cc1ccc(Cl)cc1)C(=O)Nc1ccc(NC(=O)/C=C/c2ccc(-c3ccc([N+](=O)[O-])cc3)o2)cc1C(=O)c1ccccc1`, which LC50 is on record?
A: The LC50 was 1 µM.

Q: Which LC50 does the source give for `CSCC[C@H](N)C(=O)Nc1ccc(NC(=O)/C=C/c2ccc(-c3ccc([N+](=O)[O-])cc3)o2)cc1C(=O)c1ccccc1` here?
A: Its LC50 is over 10 µM.

Q: With `O=C(/C=C/c1ccc(-c2ccc([N+](=O)[O-])cc2)o1)Nc1ccc(NC(=O)Cc2ccc(C(F)(F)F)cc2)c(C(=O)c2ccccc2)c1` as the compound, how does the LC50 read?
A: The LC50 was 50 µM.

Q: For `N[C@H](C(=O)Nc1ccc(NC(=O)/C=C/c2ccc(-c3ccc([N+](=O)[O-])cc3)o2)cc1C(=O)c1ccccc1)c1ccccc1`, which LC50 is on record?
A: Its LC50 is over 50 µM.

Q: For `CN1CCN(C(C(=O)Nc2ccc(NC(=O)/C=C/c3ccc(-c4ccc([N+](=O)[O-])cc4)o3)cc2C(=O)c2ccccc2)c2ccccc2)CC1` (stereo not drawn), which LC50 is on record?
A: The LC50 was 10 µM.
